Paper PMC5413378 (Cancer research, 2017)

Columns and labels:
[1] = test system: BRD2, BRD3 and BRD4; test: BET protein depletion by immunoblotting in TNBC cell lines; type: cell-based, human; details: for concentration giving near-complete depletion of BRD2-4 proteins / effect on BET protein levels: TNBC cell lines; for effect on BET protein levels: immunoblotting
[2] = test system: MDA-MB-468 cells; test: Proteomic profiling; type: cell-based, human; details: 2 h
[3] = test system: TNBC cell lines; test: CellTiter Glo cell viability assay in a panel of 13 TNBC cell lines; type: cell-based, human; details: for IC50: read-out: IC50 growth inhibition, in 9 of the 13 cell lines, 4 days
[4] = test system: caspase-3 and poly(ADP-ribose) polymerase (PARP); test: Caspase-3 and PARP cleavage by immunoblotting; type: cell-based, human; details: as low as
[5] = test system: MCL1; test: MCL1 expression by qRT-PCR and immunoblotting; type: cell-based, human; details: for expression of BRD2 and MCL1: MDA-MB-468 cells, 12 h immunoblotting, JQ1 2000 nM, dBET1 500 nM
[6] = test system: TNBC cell lines; type: cell-based, human
[7] = test system: WHIM24 PDX model; test: WHIM24 PDX efficacy study; type: in vivo; details: for antitumor activity: 3 times per week for 3 weeks; for weight loss or apparent toxicity: WHIM24 model
Method in brief: (§1)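 SCID mice bearing MDA-MB-231 xenografts or serially passaged WHIM24 PDX tumours were randomised once tumours reached 80-200 mm3. Test compound was given IV in 10% PEG400: 3% Cremophor: 87% PBS, 3 times per week for 3 weeks. Tumour size and body weight were measured 2-3 times weekly. Volume was (length×width2)/2, and TGI used group medians. Data are mean ± SEM (n=7-8), with two-tailed t test versus vehicle.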

[8] = test system: BET proteins; test: Pharmacodynamic analysis in WHIM24 tumors; type: in vivo, SCID mice
[9] = Pharmacokinetics in WHIM24 tumor-bearing mice; type: in vivo; details: single dose 10 mg/kg, at 1 and 3 h; concentrations diminished rapidly
[10] = test system: MDA-MB-453 xenograft model; test: MDA-MB-453 xenograft efficacy study; type: in vivo; details: for weight loss or apparent toxicity: MDA-MB-453 model
Method in brief: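 Five million MDA-MB-453 cells were implanted subcutaneously in SCID mice, which were randomised at tumour size 80-200 mm3. Dosing was IV in 10% PEG400: 3% Cremophor: 87% PBS, or oral in 2% TPGS: 98% PEG200. Tumours and body weight were measured every 2-3 days. Volume was (length×width2)/2, and TGI (%) = (Vc-Vt)/(Vc-Vo)×100 using medians. Two-tailed t test versus vehicle; n=7-8.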

[11] = test system: MDA-MB-231 xenograft model; test: MDA-MB-231 xenograft efficacy study; type: in vivo; details: for antitumor activity: IV; for weight loss or overt toxicity: MDA-MB-231 model
Method in brief: as §1

[12] = test system: MDA-MB-468 xenograft model; test: MDA-MB-468 xenograft efficacy study; type: in vivo, SCID mice; details: 10 mg/kg, IV, 3 times per week for 2-3 weeks
[13] = PK analysis in MDA-MB-231 xenograft model; type: in vivo, mice; details: MDA-MB-231 model
[14] = PK analysis in MDA-MB-468 xenograft model; type: in vivo, mice; details: MDA-MB-468 model
[15] = test system: normal mouse tissues; test: Toxicity in immune-competent Balb/c mice; type: in vivo; details: 5 mg/kg intravenously, daily, 5 days a week for 2 weeks
Method in brief: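 Immune-competent Balb/c mice received test compound intravenously, daily, 5 days a week for 2 weeks. Animals were sacrificed at the end of treatment, and tissues were examined for damage.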

[16] = molecular target: BRD4 (Mus musculus, UniProt Q9ESU6); test: BRD4 protein in mouse liver tissue; type: in vivo; details: single dose 5 mg/kg
[17] = molecular target: BET proteins; test: Binding to BET proteins
[18] = test system: TNBC cell lines; test: Annexin V-PI apoptosis flow cytometry analysis; type: cell-based, human
[19] = test system: BET proteins; test: PD analysis in MDA-MB-231 xenograft tumors; type: in vivo, SCID mice; details: single dose 5 mg/kg, 1-3 h post drug exposure
[20] = test system: BET proteins; test: PD analysis in MDA-MB-468 xenograft tumors; type: in vivo, SCID mice; details: single dose 5 mg/kg, 1-3 h post drug exposure

CCn1nc(C2CC2)cc1Nc1nc(C(=O)NCCCOCCOCCOCCCNc2cccc3c2C(=O)N(C2CCC(=O)NC2=O)C3=O)nc2[nH]c3cc(-c4c(C)noc4C)c(OC)cc3c12 (stereo not drawn) [BETd-246]
concentration giving near-complete depletion of BRD2-4 proteins ([1]; 1 h treatment): 30 to 100 nM | concentration giving near-complete depletion of BRD2-4 proteins ([1]; 3 h treatment): 10 to 30 nM | decrease of BRD2, BRD3 and BRD4 protein levels ([2]; 100 nM, MDA-MB-468, p<0.05, only proteins decreased out of ~5500 quantified): ≥ 2 fold | IC90 ([3]; in 7 of the 13 cell lines): < 100 nM | IC50 [3]: < 10 nM | lowest concentration giving profound cleavage of caspase-3 and PARP [4]: 10 nM | lowest concentration giving significant down-regulation of MCL1 mRNA ([5]; as low as, MDA-MB-468, 8 h, qRT-PCR): 10 nM | synergy in combination with BM-1197, ABT-263 and A-1155463 ([6]; in 6 of the 7 cell lines): Modest to strong synergy | strong synergistic induction of apoptosis in combination with ABT-199 ([6]; panel of TNBC cell lines): only observed in MDA-MB-468 | antitumor activity ([7]; 5 mg/kg, IV): effectively inhibited WHIM24 tumor growth | antitumor activity ([7]; 10 mg/kg, during treatment): partial tumor regression | weight loss or apparent toxicity [7]: Neither BETi-211 nor BETd-246 caused significant weight loss | MCL1 protein levels in tumors ([8]; as early as 3 h after treatment): markedly reduced | duration of BET protein reduction in tumors ([8]; single IV dose 10 mg/kg): at least 9 h | reduction of the levels of BET proteins in tumors ([8]; single IV dose 10 mg/kg, as early as 1 h): > 80% | drug exposure in plasma and WHIM24 tumors [9]: reasonable drug exposure | weight loss or apparent toxicity [10]: No significant weight loss | antitumor activity ([11]; 10 mg/kg, 3 times per week for 2-3 weeks): very limited | weight loss or overt toxicity [11]: Neither BETd-246 nor BETd-260 caused significant weight loss | antitumor activity [12]: no antitumor activity | drug exposure in plasma and xenograft tumor tissue [13]: very limited drug exposure | drug exposure in plasma and xenograft tumor tissue [14]: very limited drug exposure | toxicity in normal mouse tissues [15]: no significant toxicity | BRD4 protein in mouse liver tissue [16]: effectively reduce BRD4 protein

CCn1nc(C2CC2)cc1Nc1nc(COC)nc2[nH]c3cc(-c4c(C)noc4C)c(OC)cc3c12 [BETi-211]
Ki [17]: < 1 nM | times more potent than RX-37, JQ-1, OTX-015 or IBET-762 [17]: 10-100 times | effect on BET protein levels [1]: did not degrade BET proteins | increase of BRD2 protein level ([2]; 1000 nM, MDA-MB-468): 2 fold | growth inhibition ([3]; at 2.5 μM, achieved in 2 of the 13 cell lines): ≥ 90% | IC50 [3]: < 1000 nM | apoptosis induction ([18]; 1000 nM, 48 h treatment): 3-25% | synergism with either BM-1197 or ABT-263 [6]: No clear synergism | weight loss or apparent toxicity [7]: Neither BETi-211 nor BETd-246 caused significant weight loss | tumor growth inhibition ([10]; 50 mg/kg, daily, 5 days a week for 2 weeks): failed to achieve tumor growth inhibition | weight loss or apparent toxicity [10]: No significant weight loss

Cc1sc2c(c1C)C(c1ccc(Cl)cc1)=N[C@@H](CC(=O)NCCCCNC(=O)COc1cccc3c1C(=O)N(C1CCC(=O)NC1=O)C3=O)c1nnc(C)n1-2 (stereo partly drawn) [dBET1, reference compound]
BET protein depletion ([1]; 500 nM, MDA-MB-468 cells, 12 h): effectively depleted BET proteins | expression of BRD2 and MCL1 [5]: downregulated MCL1 expression

Cc1sc2c(c1C)C(c1ccc(Cl)cc1)=N[C@@H](CC(=O)OC(C)(C)C)c1nnc(C)n1-2 [JQ1]
expression of BRD2 and MCL1 [5]: increased expression of BRD2 and MCL1

CCn1nc(C2CC2)cc1Nc1nc(C(=O)NCCCCCc2cccc3c2CN(C2CCC(=O)NC2=O)C3=O)nc2[nH]c3cc(-c4c(C)noc4C)c(OC)cc3c12 (stereo not drawn) [BETd-260]
effect on BET protein levels [1]: potently depleted BET proteins at low nanomolar concentrations | times more potent than BETd-246 in growth inhibition ([3]; TNBC cells): 2-7 times | antitumor activity ([11]; 5 mg/kg, 3 times per week for 3 weeks, compared with BETd-246 at 10 mg/kg): much stronger antitumor activity than BETd-246 | weight loss or overt toxicity [11]: Neither BETd-246 nor BETd-260 caused significant weight loss | drug exposure in plasma and xenograft tumor tissue [13]: much higher than that of BETd-246 | drug exposure in plasma and xenograft tumor tissue [14]: much higher than that of BETd-246 | BET protein levels in xenograft tumors [19]: effectively reduced BET protein levels | BET protein levels in xenograft tumors [20]: effectively reduced BET protein levels

O=C1CCC(N2C(=O)c3ccccc3C2=O)C(=O)N1 (stereo not drawn) [Thalidomide, thalidomide, reference compound]
effect on BET protein levels [1]: no significant effect | effect on apoptosis induction and cell proliferation ([18]; alone): no significant effect
